# According to ChEMBL document CHEMBL3632581, “Dimers of Melampomagnolide B Exhibit Potent Anticancer Activity against Hematological and Solid Tumor Cells” (J Med Chem, 2015):
# pEC50: −log10 of the molar value.
# Experiments:
# TK-10 = assay: Cytotoxicity against human TK10 cells after 48 hrs by SRB assay; assay type: functional; conditions: TK-10, 48 h; for CC50: read-out: LC50 (the source's name)
# Outline: (§1)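 NCI-60 screen: cells grown in RPMI 1640 with 5% FBS and 2 mM L-glutamine, plated at 5,000–40,000 cells/well by doubling time, and preincubated 24 h at 37 °C before drug. Drug was diluted from DMSO stock and given at five concentrations, 10−4 to 10−8 M, for 48 h. Cells fixed with cold TCA, SRB stained, OD read at 515 nm against time-zero and vehicle plates. LC50 taken as the concentration that halves cell population through cell death.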
# A549 = assay: Cytotoxicity against human A549 cells after 48 hrs by SRB assay; assay type: functional; conditions: A549, 48 h; for CC50: read-out: LC50 (the source's name)
# Outline: (§2)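 NCI-60 five-dose screen at 10−8 to 10−4 M. Cells were plated at 5,000–40,000/well in RPMI 1640 with 5% FBS and 2 mM L-glutamine, then preincubated 24 h, and time-zero plates were TCA-fixed. Compound was added from DMSO stocks and exposed 48 h at 37 °C. Cells were TCA-fixed, SRB-stained, and read at 515 nm. LC50 is the concentration halving the cell population through cell death.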
# [1] = Cytotoxicity against human Hs 578T cells after 48 hrs by SRB assay; assay type: functional; conditions: for CC50: read-out: LC50 (the source's name); outline: as §2
# SR = assay: Cytotoxicity against human SR cells after 48 hrs by SRB assay; assay type: functional; conditions: for CC50: read-out: LC50 (the source's name); outline: as §1
# HT-29 = assay: Cytotoxicity against human HT-29 cells after 48 hrs by SRB assay; assay type: functional; conditions: HT-29, 48 h; for CC50: read-out: LC50 (the source's name); outline: as §2
# OVCAR-8 = assay: Cytotoxicity against human OVCAR8 cells after 48 hrs by SRB assay; assay type: functional; conditions: OVCAR-8, 48 h; for CC50: read-out: LC50 (the source's name); outline: as §2
# HCT-15 = assay: Cytotoxicity against human HCT15 cells after 48 hrs by SRB assay; assay type: functional; conditions: HCT-15, 48 h; for CC50: read-out: LC50 (the source's name); outline: as §2
# LOX IMVI = assay: Cytotoxicity against human LOXIMVI cells after 48 hrs by SRB assay; assay type: functional; conditions: for CC50: read-out: LC50 (the source's name); outline: as §2
# DU-145 = assay: Cytotoxicity against human DU145 cells after 48 hrs by SRB assay; assay type: functional; conditions: DU-145, 48 h; outline: as §2
# OVCAR-5 = assay: Cytotoxicity against human OVCAR5 cells after 48 hrs by SRB assay; assay type: functional; conditions: OVCAR-5, 48 h; for CC50: read-out: LC50 (the source's name); outline: as §2
# SK-MEL-28 = assay: Cytotoxicity against human SK-MEL-28 cells after 48 hrs by SRB assay; assay type: functional; conditions: SK-MEL-28, 48 h; for CC50: read-out: LC50 (the source's name); outline: as §2
# BT-549 = assay: Cytotoxicity against human BT549 cells after 48 hrs by SRB assay; assay type: functional; conditions: BT-549, 48 h; outline: as §2
# HL-60(TB) = assay: Cytotoxicity against human HL-60(TB) cells after 48 hrs by SRB assay; assay type: functional; conditions: HL-60, 48 h; for CC50: read-out: LC50 (the source's name); outline: as §2
# [2] = Antileukemic activity against human AML05 cells after 24 hrs by annexin V/7-AAD staining-based flow cytometric analysis; assay type: functional, cell-based
# Outline: (§3)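 Primary AML specimens from consenting donors, isolated by Ficoll-Paque gradient and sometimes cryopreserved. Cells were held 1 h in serum-free IMDM with 20% BIT 9500, LDL and β-mercaptoethanol before drug (DMSO stock diluted in PBS, ≤0.5% DMSO final). Exposure was 24 h over 0.5-10 μM. Annexin V/7-AAD double-negative cells, normalized to vehicle, gave the EC50. Run in triplicate.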
# MCF7 = assay: Cytotoxicity against human MCF7 cells after 48 hrs by SRB assay; assay type: functional; conditions: MCF7, 48 h
# Outline: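 NCI-60 screen: cells in RPMI 1640 with 5% FBS and 2 mM L-glutamine, preincubated 24 h at 37 °C. Compound was then added for 48 h at five concentrations (10−4 to 10−8 M). Cells were fixed with cold TCA and stained with 0.4% SRB in 1% acetic acid, and OD read at 515 nm. GI50 is the concentration halving net protein increase versus control.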
# CAKI-1 = assay: Cytotoxicity against human Caki1 cells after 48 hrs by SRB assay; assay type: functional; conditions: CAKI-1, 48 h; for CC50: read-out: LC50 (the source's name); outline: as §2
# NCI-H460 = assay: Cytotoxicity against human NCI-H460 cells after 48 hrs by SRB assay; assay type: functional; conditions: NCI-H460, 48 h; for CC50: read-out: LC50 (the source's name); outline: as §2
# UACC-62 = assay: Cytotoxicity against human UACC62 cells after 48 hrs by SRB assay; assay type: functional; conditions: UACC-62, 48 h; for CC50: read-out: LC50 (the source's name); outline: as §1
# OVCAR-3 = assay: Cytotoxicity against human OVCAR3 cells after 48 hrs by SRB assay; assay type: functional; conditions: OVCAR-3, 48 h; for CC50: read-out: LC50 (the source's name); outline: as §2
# [3] = Antileukemic activity against human AML04 cells after 24 hrs by annexin V/7-AAD staining-based flow cytometric analysis; assay type: functional, cell-based; outline: as §3
# [4] = Cytotoxicity against hematopoietic progenitor cells isolated from human umbilical cord blood by annexin V staining-based flow cytometric analysis; assay type: cell-based
# Outline: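 Cord-blood mononuclear cells from Ficoll-Paque were plated in serum-free medium, with drug from a DMSO stock (≤0.5% DMSO final). Cells were stained for CD34, CD45 and annexin V. The non-apoptotic fraction (annexin V-negative within the CD34+CD45dim compartment) was normalized to vehicle, and EC50 was fitted where possible. Triplicate.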
# Malme-3M = assay: Cytotoxicity against human MALME-3M cells after 48 hrs by SRB assay; assay type: functional; conditions: for CC50: read-out: LC50 (the source's name); outline: as §2
# RPMI-8226 = assay: Cytotoxicity against human RPMI8226 cells after 48 hrs by SRB assay; assay type: functional; conditions: RPMI-8226, 48 h; for CC50: read-out: LC50 (the source's name); outline: as §2
# [5] = Antileukemic activity against human AML01 cells after 24 hrs by annexin V/7-AAD staining-based flow cytometric analysis; assay type: functional, cell-based; outline: as §3
# SF-539 = assay: Cytotoxicity against human SF539 cells after 48 hrs by SRB assay; assay type: functional; conditions: SF-539, 48 h; for CC50: read-out: LC50 (the source's name); outline: as §2
# SF-268 = assay: Cytotoxicity against human SF268 cells after 48 hrs by SRB assay; assay type: functional; conditions: SF-268, 48 h; for CC50: read-out: LC50 (the source's name); outline: as §2
# [6] = Antileukemic activity against human M9-ENL1 cells after 24 hrs by annexin V/7-AAD staining-based flow cytometric analysis; assay type: functional, cell-based
# Outline: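 M9-ENL1 cells in alpha-MEM with 5% human plasma, 20% FBS, SCF, IL-3, IL-7 and FLT3. Drug came from a DMSO stock diluted in PBS (≤0.5% DMSO final), for 24 h over 0.5-10 μM. Cells negative for both annexin V and 7-AAD were taken as non-apoptotic and normalized to vehicle. EC50 read from dose-response curves, triplicate.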
# K562 = assay: Cytotoxicity against human K562 cells after 48 hrs by SRB assay; assay type: functional; conditions: K562, 48 h; for CC50: read-out: LC50 (the source's name); outline: as §2
# M14 = assay: Cytotoxicity against human M14 cells after 48 hrs by SRB assay; assay type: functional; conditions: M14, 48 h; for CC50: read-out: LC50 (the source's name); outline: as §2
smiles,measurement,setting,value
C=C1C(=O)O[C@H]2[C@H]1CC/C(COC(=O)NCCCCNC(=O)OC/C1=C/CC[C@@]3(C)O[C@H]3[C@H]3OC(=O)C(=C)[C@@H]3CC1)=C\CC[C@@]1(C)O[C@@H]21,GI50,TK-10,1.61 µM
same,CC50,TK-10,11.3 µM
same,GI50,A549,8.02 µM
same,CC50,A549,58.7 µM
same,GI50,[1],2.54 µM
same,CC50,[1],> 100 µM
same,GI50,SR,0.54 µM
same,CC50,SR,> 100 µM
same,GI50,HT-29,0.6 µM
same,CC50,HT-29,> 100 µM
same,GI50,OVCAR-8,2.18 µM
same,CC50,OVCAR-8,40.2 µM
same,GI50,HCT-15,5.61 µM
same,CC50,HCT-15,56.3 µM
same,GI50,LOX IMVI,0.51 µM
same,CC50,LOX IMVI,5.15 µM
same,GI50,DU-145,3.21 µM
same,LC50 (concentration killing half the cells),DU-145,33.8 µM
same,GI50,OVCAR-5,1.75 µM
same,CC50,OVCAR-5,7.79 µM
same,GI50,SK-MEL-28,0.52 µM
same,CC50,SK-MEL-28,8.08 µM
same,GI50,BT-549,1.6 µM
same,LC50,BT-549,8.23 µM
same,GI50,HL-60(TB),0.25 µM
same,CC50,HL-60(TB),> 100 µM
same,pEC50,[2],5.70
same,GI50,MCF7,0.38 µM
same,GI50,CAKI-1,10.8 µM
same,CC50,CAKI-1,49.1 µM
same,GI50,NCI-H460,4.61 µM
same,CC50,NCI-H460,60.7 µM
same,GI50,UACC-62,0.75 µM
same,CC50,UACC-62,7.06 µM
same,GI50,OVCAR-3,0.69 µM
same,CC50,OVCAR-3,4.76 µM
same,pEC50,[3],5.38
same,pEC50,[4],< 5.00
same,GI50,Malme-3M,0.45 µM
same,CC50,Malme-3M,8.43 µM
same,GI50,RPMI-8226,0.54 µM
same,CC50,RPMI-8226,> 100 µM
same,pEC50,[5],5.66
same,GI50,SF-539,1.55 µM
same,CC50,SF-539,8.84 µM
same,GI50,SF-268,3.18 µM
same,CC50,SF-268,51 µM
same,pEC50,[6],5.82
same,GI50,K562,0.66 µM
same,CC50,K562,> 100 µM
same,GI50,M14,1.97 µM
same,CC50,M14,16.3 µM
C=C1C(=O)O[C@H]2[C@H]1CC/C(COC(=O)NCCCCCNC(=O)OC/C1=C/CC[C@@]3(C)O[C@H]3[C@H]3OC(=O)C(=C)[C@@H]3CC1)=C\CC[C@@]1(C)O[C@@H]21,GI50,TK-10,1.82 µM
same,CC50,TK-10,11.8 µM
same,GI50,A549,14.9 µM
same,CC50,A549,71.7 µM
same,GI50,[1],2.91 µM
same,CC50,[1],> 100 µM
same,GI50,SR,0.38 µM
same,CC50,SR,> 100 µM
same,GI50,HT-29,0.51 µM
same,CC50,HT-29,4.85 µM
same,GI50,OVCAR-8,3.27 µM
same,CC50,OVCAR-8,61 µM
same,GI50,HCT-15,6.18 µM
same,CC50,HCT-15,49.8 µM
same,GI50,LOX IMVI,0.46 µM
same,CC50,LOX IMVI,5.82 µM
same,GI50,DU-145,3.06 µM
same,LC50 (concentration killing half the cells),DU-145,32.6 µM
same,GI50,OVCAR-5,1.67 µM
same,CC50,OVCAR-5,7.47 µM
same,GI50,SK-MEL-28,1.58 µM
same,CC50,SK-MEL-28,12.6 µM
same,GI50,BT-549,1 µM
same,LC50,BT-549,4.96 µM
same,GI50,HL-60(TB),0.31 µM
same,CC50,HL-60(TB),> 100 µM
same,pEC50,[2],5.80
same,GI50,MCF7,0.39 µM
same,CC50,MCF7; read-out: LC50 (the source's name),6.2 µM
same,GI50,CAKI-1,16.1 µM
same,CC50,CAKI-1,68.1 µM
same,GI50,NCI-H460,4.34 µM
same,CC50,NCI-H460,50.7 µM
same,GI50,UACC-62,1.41 µM
same,CC50,UACC-62,7.04 µM
same,GI50,OVCAR-3,0.76 µM
same,CC50,OVCAR-3,5.07 µM
same,pEC50,[3],5.46
same,pEC50,[4],< 5.00
same,GI50,Malme-3M,2.06 µM
same,CC50,Malme-3M,27.3 µM
same,GI50,RPMI-8226,0.78 µM
same,CC50,RPMI-8226,> 100 µM
same,pEC50,[5],5.80
same,GI50,SF-539,1.92 µM
same,CC50,SF-539,12.7 µM
same,GI50,SF-268,3.08 µM
same,CC50,SF-268,42.3 µM
same,pEC50,[6],6.24
same,GI50,K562,0.56 µM
same,CC50,K562,> 100 µM
same,GI50,M14,1.71 µM
same,CC50,M14,8.2 µM
